The source made the active and inactive calls. The calls are words filed in the database; no cut-off is given here.
Columns and labels:
[1] = Growth inhibition of human CUTLL1 cells in absence of 1 uM dexamethasone after 48 hrs by alamar blue assay; type: functional, cell-based; conditions: CUTLL1, 48 h
Procedure, shortened: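 CUTLL1 cells given compound alone or with dexamethasone 1 μM. Growth inhibition measured by alamar blue after 48 h.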

CUTLL1 [2] = test: Growth inhibition of human CUTLL1 cells at 50 uM in presence of deferoxamine after 48 hrs by alamar blue assay; type: functional, cell-based
CUTLL1 [3] = test: Growth inhibition of human CUTLL1 cells at 50 uM in presence of etoposide after 48 hrs by alamar blue assay; type: functional, cell-based
[4] = target: Gamma-secretase (Homo sapiens) (UniProt Q96BI3+Q9NZ42+Q8WW43+P49768+Q92542+P49810); test: Inhibition of gamma secretase in human CUTLL1 cells assessed as effect on NOTCH cleavage level at 25 uM in presence of 1 uM dexamethasone after 24 hrs by Western blotting; type: cell-based
Procedure, shortened: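 Western blot of intracellular NOTCH (ICN) in CUTLL1 cells after 24 h exposure to compound alone or with 1 μM dexamethasone. The γ-secretase inhibitor Compound E (100 nM) plus dexamethasone was the reference treatment.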

CUTLL1 [5] = test: Growth inhibition of human CUTLL1 cells at 12.5 to 50 uM in presence of 1 uM dexamethasone and 1 uM […] and glucocorticoid receptor antagonist RU486 after 48 hrs by alamar blue assay; type: functional, cell-based
Procedure, shortened: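 CUTLL1 cells treated for 48 h with compound, with or without dexamethasone 1 μM and RU486 1 μM. Growth inhibition read out by alamar blue.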

CUTLL1 [6] = test: Growth inhibition of human CUTLL1 cells with high GR expression levels at 50 uM after 48 hrs by alamar blue assay; type: functional, cell-based
Procedure, shortened: (§1)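 Human CUTLL1 T-ALL cells engineered to express high (overexpressed) or low (knockdown) glucocorticoid receptor levels. Exposed to compound alone or with 1 μM dexamethasone. Alamar blue growth inhibition read after 48 h.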

CUTLL1 [7] = test: Growth inhibition of human CUTLL1 cells with low GR expression levels at 50 uM after 48 hrs by alamar blue assay; type: functional, cell-based; procedure, shortened: as §1
CUTLL1 [8] = test: Increase in GR expression in human CUTLL1 cells at 25 to 50 uM in presence of 1 uM dexamethasone after 24 hrs by RT-qPCR method; type: functional, cell-based
Procedure, shortened: (§2)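 CUTLL1 cells exposed to compound (25 or 50 μM) alone, with 1 μM dexamethasone, or with dexamethasone plus 1 μM RU486, for 6 or 24 h. GR measured as protein by Western blot and as transcript by RT-qPCR.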

CUTLL1 [9] = test: Increase in GR expression in human CUTLL1 cells at 50 uM after 6 hrs by RT-qPCR method; type: functional, cell-based; procedure, shortened: as §2
CUTLL1 [10] = test: Effect on TSC22D3 gene expression in human CUTLL1 cells in presence of 1 uM dexamethasone at 30 uM after 24 hrs by microarray method; type: functional, cell-based
Procedure, shortened: (§3)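 Human CUTLL1 T-ALL cells exposed for 24 h to vehicle (DMSO), dexamethasone alone (1 μM), test compound alone (30 μM), or dexamethasone 1 μM plus compound 30 μM, each in triplicate. Expression profiled by microarray. Glucocorticoid-regulated gene sets from ALL patients on glucocorticoid therapy scored by GSEA. Leading-edge genes compared between the combination and dexamethasone alone.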

CUTLL1 [11] = test: Effect on FKBP5 gene expression in human CUTLL1 cells in presence of 1 uM dexamethasone at 30 uM after 24 hrs by microarray method; type: functional, cell-based
Procedure, shortened: (§4)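 CUTLL1 T-ALL cells exposed 24 h to vehicle (DMSO), dexamethasone alone (1 μM), test agent alone (30 μM), or dexamethasone (1 μM) plus test agent (30 μM), in triplicate. Expression profiled by microarray. Leading-edge genes from GSEA were compared between the dexamethasone-plus-agent and dexamethasone-alone groups, using glucocorticoid-regulated gene sets from ALL patients on glucocorticoid therapy.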

CUTLL1 [12] = test: Effect on SMAP2 gene expression in human CUTLL1 cells in presence of 1 uM dexamethasone at 30 uM after 24 hrs by microarray method; type: functional, cell-based; procedure, shortened: as §3
CUTLL1 [13] = test: Effect on BTG1 gene expression in human CUTLL1 cells in presence of 1 uM dexamethasone at 30 uM after 24 hrs by microarray method; type: functional, cell-based; procedure, shortened: as §4
CUTLL1 [14] = test: Effect on TWISTNB gene expression in human CUTLL1 cells in presence of 1 uM dexamethasone at 30 uM after 24 hrs by microarray method; type: functional, cell-based; procedure, shortened: as §3
CUTLL1 [15] = test: Effect on RPS14 gene expression in human CUTLL1 cells in presence of 1 uM dexamethasone at 30 uM after 24 hrs by microarray method; type: functional, cell-based; procedure, shortened: as §3
CUTLL1 [16] = test: Effect on POLE3 gene expression in human CUTLL1 cells in presence of 1 uM dexamethasone at 30 uM after 24 hrs by microarray method; type: functional, cell-based; procedure, shortened: as §3
CUTLL1 [17] = test: Effect on CHEK1 gene expression in human CUTLL1 cells in presence of 1 uM dexamethasone at 30 uM after 24 hrs by microarray method; type: functional, cell-based; procedure, shortened: as §4
CUTLL1 [18] = test: Effect on MCM10 gene expression in human CUTLL1 cells in presence of 1 uM dexamethasone at 30 uM after 24 hrs by microarray method; type: functional, cell-based; procedure, shortened: as §4
CUTLL1 [19] = test: Effect on DSCC1 gene expression in human CUTLL1 cells in presence of 1 uM dexamethasone at 30 uM after 24 hrs by microarray method; type: functional, cell-based; procedure, shortened: as §4
CUTLL1 [20] = test: Effect on BCCIP gene expression in human CUTLL1 cells in presence of 1 uM dexamethasone at 30 uM after 24 hrs by microarray method; type: functional, cell-based; procedure, shortened: as §4
CUTLL1 [21] = test: Effect on GINS2 gene expression in human CUTLL1 cells in presence of 1 uM dexamethasone at 30 uM after 24 hrs by microarray method; type: functional, cell-based; procedure, shortened: as §4
CUTLL1 [22] = test: Effect on TK1 gene expression in human CUTLL1 cells in presence of 1 uM dexamethasone at 30 uM after 24 hrs by microarray method; type: functional, cell-based; procedure, shortened: as §3
CUTLL1 [23] = test: Effect on TSC22D3 gene expression in human CUTLL1 cells in absence of 1 uM dexamethasone at 30 uM after 24 hrs by microarray method; type: functional, cell-based; procedure, shortened: as §3
CUTLL1 [24] = test: Effect on ZFP36L2 gene expression in human CUTLL1 cells in absence of 1 uM dexamethasone at 30 uM after 24 hrs by microarray method; type: functional, cell-based; procedure, shortened: as §3
CUTLL1 [25] = test: Effect on SMAP2 gene expression in human CUTLL1 cells in absence of 1 uM dexamethasone at 30 uM after 24 hrs by microarray method; type: functional, cell-based; procedure, shortened: as §3
CUTLL1 [26] = test: Effect on TWISTNB gene expression in human CUTLL1 cells in absence of 1 uM dexamethasone at 30 uM after 24 hrs by microarray method; type: functional, cell-based; procedure, shortened: as §3
CUTLL1 [27] = test: Effect on SMC2 gene expression in human CUTLL1 cells in absence of 1 uM dexamethasone at 30 uM after 24 hrs by microarray method; type: functional, cell-based; procedure, shortened: as §3
CUTLL1 [28] = test: Effect on RAD51AP1 gene expression in human CUTLL1 cells in absence of 1 uM dexamethasone at 30 uM after 24 hrs by microarray method; type: functional, cell-based; procedure, shortened: as §3
CUTLL1 [29] = test: Effect on BCCIP gene expression in human CUTLL1 cells in absence of 1 uM dexamethasone at 30 uM after 24 hrs by microarray method; type: functional, cell-based; procedure, shortened: as §4
CUTLL1 [30] = test: Effect on RANBP1 gene expression in human CUTLL1 cells in absence of 1 uM dexamethasone at 30 uM after 24 hrs by microarray method; type: functional, cell-based; procedure, shortened: as §3
CUTLL1 [31] = test: Effect on ATAD2 gene expression in human CUTLL1 cells in absence of 1 uM dexamethasone at 30 uM after 24 hrs by microarray method; type: functional, cell-based; procedure, shortened: as §4

inhibition [4]: inactive
Structure (SMILES): Nc1ncc(-c2ccncc2)c(C2CC2)n1
EC50 [1]: ≥ 100 µM
growth inhibition (GI) (CUTLL1 [2]): inactive
growth inhibition (GI) (CUTLL1 [3]): inactive
growth inhibition (GI) (CUTLL1 [5]): inactive
growth inhibition (GI) (CUTLL1 [6]): inactive
growth inhibition (GI) (CUTLL1 [7]): inactive
Activity (CUTLL1 [8]): Active
Activity (CUTLL1 [9]): inactive
Activity (CUTLL1 [10]): Active
Activity (CUTLL1 [11]): Active
Activity (CUTLL1 [12]): Active
Activity (CUTLL1 [13]): Active
Activity (CUTLL1 [14]): Active
Activity (CUTLL1 [15]): Active
Activity (CUTLL1 [16]): Active
Activity (CUTLL1 [17]): Active
Activity (CUTLL1 [18]): Active
Activity (CUTLL1 [19]): Active
Activity (CUTLL1 [20]): Active
Activity (CUTLL1 [21]): Active
Activity (CUTLL1 [22]): Active
Activity (CUTLL1 [23]): inactive
Activity (CUTLL1 [24]): inactive
Activity (CUTLL1 [25]): inactive
Activity (CUTLL1 [26]): inactive
Activity (CUTLL1 [27]): inactive
Activity (CUTLL1 [28]): inactive
Activity (CUTLL1 [29]): inactive
Activity (CUTLL1 [30]): inactive
Activity (CUTLL1 [31]): inactive

Source: ChEMBL document CHEMBL3351896, “Small Molecule that Reverses Dexamethasone Resistance in T-cell Acute Lymphoblastic Leukemia (T-ALL)” (ACS Med Chem Lett, 2014)
